Test [1] concerns the target T1, purified human LAL (phLAL) (Homo sapiens, UniProt P38571).
T1 sequence (P38571 77-399): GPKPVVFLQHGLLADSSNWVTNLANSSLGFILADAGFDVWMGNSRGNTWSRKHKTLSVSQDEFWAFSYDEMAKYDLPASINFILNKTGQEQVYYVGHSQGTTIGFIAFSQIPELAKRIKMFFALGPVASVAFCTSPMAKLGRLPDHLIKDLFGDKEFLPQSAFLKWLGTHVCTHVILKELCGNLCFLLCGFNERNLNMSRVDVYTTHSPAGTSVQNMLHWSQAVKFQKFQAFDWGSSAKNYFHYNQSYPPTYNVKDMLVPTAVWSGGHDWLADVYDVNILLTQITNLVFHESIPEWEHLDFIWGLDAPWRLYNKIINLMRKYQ
The experiment in a line: In vitro LAL activity assay. It counts as biochemical. The note with it: 10 μM compound; Supplemental Figures 1 and 2.

The target in test [2] is T2, phLAL (Homo sapiens, UniProt P38571).
T2 sequence (P38571 77-399): T1 sequence (P38571 77-399)
The experiment in a line: Time-dependence of LAL inhibition. The test is classed as biochemical. The note with it: pre-incubation at 833 nM, 500 nM final, 37 °C; Figure 3.

For test [3], the target named is T3, LAL (Homo sapiens, UniProt P38571).
T3 sequence (P38571 77-399): T1 sequence (P38571 77-399)
The experiment in a line: LAL activity in lysates of compound-treated cells. The note with it: for inhibition of LAL in cell lysates: cells treated continuously ~4 days, Figure 4A; for inhibition of LAL in cell lysates after withdrawal: ~3 days treatment, ~1 day recovery in growth medium, Figure 4B. The test is classed as cell-based.

Test [4] deals with NPC1 mutant cells. Put plainly: Filipin LSO assay of cholesterol accumulation. The test is classed as cell-based, human. The note with it: ~3 days treatment, Figure 4C. Summed up: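 Compound-treated cells (~3 days) stained with filipin. Automated fluorescence imaging at 4 (10×) or 9 (20×) sites per well, 2×2 binning, laser autofocus per site, 12-bit images. After background correction, LSO ratio is integrated thresholded filipin fluorescence within LSOs, normalised to total cell area defined by low-threshold filipin signal.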

The test system of test [5] is apparently normal human fibroblasts. Put plainly: LipidTOX green neutral lipid accumulation. The test is classed as cell-based. As to conditions: normal cells, ~3 days treatment; Figure 4D. Summed up:
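Normal human fibroblasts kept in MEM (2.2 g/L bicarbonate, 10% FBS) and treated with compound for ~3 days. Stained with LipidTOX green and imaged at 482/35 nm excitation, 536/40 nm emission, 20× 0.5 NA objective, with autofocus per site. LSO ratio is thresholded LipidTOX fluorescence within LSOs, normalised to total cell area from low-threshold filipin signal.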

In test [6] the target is T1, purified human LAL (phLAL). As to conditions: previous studies; cited from earlier work.
The target in test [7] is T1, purified human LAL (phLAL). The experiment in a line: Lineweaver-Burk analysis of LAL inhibition. It counts as biochemical. The note with it: 30 min pre-incubation at 37 °C, 4MUO at various concentrations. The gist of the method:
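Recombinant purified human LAL pre-incubated with compound for 30 min at 37 °C in 200 mM sodium acetate pH 5.5, 0.02% Tween-20. Started with varied 4-methylumbelliferyl oleate in Triton X-100 and followed by fluorescence (355/450 nm) for 45 min. Compound levels given as final. Double-reciprocal plots fitted by linear regression, two independent experiments.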

Test [8] addresses T2, phLAL. The note with it: earlier study; cited from earlier work.
Test [9] has as its system many lipases. As to conditions: cited from earlier work.
In test [10] the test system is NPC1- or NPC2-defective mice. The note with it: ref 5a, 9; cited from earlier work.

The text below walks through data of article PMC2912405 (Journal of medicinal chemistry, 2010).

Counter-ions that a name gives are not always drawn.

With `CN1CCC(OC(=O)Nc2ccc(F)cc2)CC1` [1-methyl-4-piperidinyl-N-(4-fluorophenyl) carbamate], the “inhibition of LAL activity at 10 μM” value in test [1] is recorded as “None of these carbamates inhibited LAL”.
For `O=C(Oc1nsnc1N1CCCC1)N1CCCCC1` [Compound 10, 4-(Pyrrolidin-1-yl)-1,2,5-thiadiazol-3-yl piperidine-1-carboxylate], the “pre-incubation time-dependence of inhibition” value in test [2] is “significantly higher time-dependence than other compounds”. Besides, in test [3], the “inhibition of LAL in cell lysates” value is “much higher level of inhibition of LAL upon cell lysis than 11, 13, 15, and 17”; the “inhibition of LAL in cell lysates after withdrawal” value (“inhibition … after withdrawal” for short) is listed as “maximal potency”.
For `O=C(Oc1nsnc1N1CCCCC1)N1CCCCC1` [Compound 12], the “decrease in cholesterol accumulation” value in test [4] is “most potent”. In addition, in test [3], the “inhibition of LAL in cell lysates” value is “much higher level of inhibition of LAL upon cell lysis than 11, 13, 15, and 17”; the “inhibition … after withdrawal” value is reported as “maximal potency”. The “increase in neutral lipid accumulation” value in [5] is given as “most potent”.
For `O=C(Oc1nsnc1N1CCCCC1)N1CCOCC1` [Compound 13], the “potency and specificity towards LAL” value in test [6] was “significant potency and specificity towards LAL”. Also, the type of inhibition entry in test [7] is listed as “apparent competitive inhibitor”. In test [8], the “time-dependence of inhibition upon pre-incubation with phLAL” value is “some time-dependence of inhibition”.
Consider `O=C(Oc1nsnc1N1CCOCC1)N1CCCCC1` [Compound 14], for which the “inhibition of LAL in cell lysates” value in [3] was “much higher level of inhibition of LAL upon cell lysis than 11, 13, 15, and 17”. In addition, the “potency and specificity towards LAL” value in [6] was “significant potency and specificity towards LAL”. Further, the “time-dependence of inhibition upon pre-incubation with phLAL” value in test [8] is on record as “some time-dependence of inhibition”.
With `O=C(Oc1nsnc1N1CCOCC1)N1CCOCC1` [Compound 15], the “decrease in cholesterol accumulation” value in test [4] is given as “least potent”. For the same compound, in test [3], the “inhibition of LAL in cell lysates” value was “least potent” and the “inhibition … after withdrawal” value is reported as “least potent”. In addition, the “potency and specificity towards LAL” value in test [6] is “significant potency and specificity towards LAL”. Besides, the “increase in neutral lipid accumulation” value in [5] is “least potent”. Moreover, the “time-dependence of inhibition upon pre-incubation with phLAL” value in test [8] is listed as “some time-dependence of inhibition”.
For `O=C(Oc1nsnc1N1CCCCCC1)N1CCCCC1` [Compound 16], in [3], the “inhibition of LAL in cell lysates” value was “much higher level of inhibition of LAL upon cell lysis than 11, 13, 15, and 17”; the “inhibition … after withdrawal” value is given as “maximal potency”.
Consider `Cl.NCCCCCCNC(=O)OCc1ccccc1` [benzyl N-(6-aminohexyl) carbamate hydrochloride], for which the “inhibition of LAL activity at 10 μM” value in test [1] is “None of these carbamates inhibited LAL”.
For `CNC(=O)Oc1ccc2c(c1)[C@]1(C)CCN(C)[C@@H]1N2C` [eserine], in test [1], the “inhibition of LAL activity at 10 μM” value was “None of these carbamates inhibited LAL”.
Same read-out and setting: under `COc1ccccc1OCC(O)COC(N)=O` (stereo not drawn) [guaiacol glyceryl ether carbamate] stands “None of these carbamates inhibited LAL”; under `COC(N)=O` [methyl carbamate], “None of these carbamates inhibited LAL”; under `CN(C)C(=O)Oc1cccc([N+](C)(C)C)c1` [neostigmine methyl sulfate], “None of these carbamates inhibited LAL”.
Take `CCCCCCCCCCC[C@@H](C[C@@H]1OC(=O)[C@H]1CCCCCC)OC(=O)[C@H](CC(C)C)NC=O` [orlistat]: in test [9], the inhibition of lipases entry is “potent inhibitor of many lipases”.
Regarding β-cyclodextrins, in test [10], the “accumulation of cholesterol and other lipids in LSOs” value is “significant reduction”; the lifespan entry is “significantly extends lifespan”.
